Laboratory results reported in ChEMBL document CHEMBL3272176, “Nucleic acids. 16. Orally active derivatives of ara-cytidine” (1976).

Columns and labels:
[1] = test system: L1210; assay: Antitumor activity against mouse L1210 cells allografted in mouse assessed as increase in life span at 200 umol/kg/day, po using 0.9% (W/V) aqueous NaCl vehicle for 5 days 24 hrs after tumor inoculation; format: functional
Summary of the method: (§1)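 Mice were inoculated ip on day 0 with 1×10^6 L1210 cells each. Dosing started 24 h later, once daily for 5 days, in groups of eight. Survival was recorded to the nearest day. %ILS was calculated from median survival of treated vs control groups, with ≥25% counted as significant. For the plain-saline and HCl vehicles, compound was first wetted with a few drops of ethanol (<5% v/v).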

[2] = test system: Rattus norvegicus; assay: Immunosuppression activity in rat assessed as reduction of adjuvant-induced acute inflammation administered po twice daily on days 0 to 14
[3] = test system: L1210; assay: Antitumor activity against mouse L1210 cells allografted in mouse assessed as increase in life span at 400 umol/kg/day, po using 0.9% (W/V) aqueous NaCl vehicle for 5 days 24 hrs after tumor inoculation; format: functional; summary of the method: as §1
[4] = test system: L1210; assay: Antitumor activity against mouse L1210 cells allografted in mouse assessed as increase in life span at 100 umol/kg/day, po using 0.9% (W/V) aqueous NaCl vehicle for 5 days 24 hrs after tumor inoculation; format: functional; summary of the method: as §1
[5] = test system: Rattus norvegicus; assay: Immunosuppression activity in experimental allergic encephalomyelitis rat model administered po for days 1 to 13 measured on day 14
[6] = test system: Rattus norvegicus; assay: Immunosuppression in experimental allergic encephalomyelitis rat model administered po for days 1 to 13 measured on day 17
[7] = test system: Rattus norvegicus; assay: Immunosuppression activity in rat assessed as reduction of adjuvant-induced polyarthritis administered po twice daily on days 0 to 14 measured on day 21
[8] = test system: Rattus norvegicus; assay: Immunosuppression activity in rat assessed as reduction of adjuvant-induced polyarthritis administered po twice daily for days 0 to 14 measured on day 15
[9] = test system: L1210; assay: Antitumor activity against mouse L1210 cells allografted in mouse assessed as increase in life span at 100 umol/kg/day, po using 0.01 N HCl vehicle for 5 days 24 hrs after tumor inoculation; format: functional; summary of the method: as §1
[10] = test system: L1210; assay: Antitumor activity against mouse L1210 cells allografted in mouse assessed as increase in life span at 400 umol/kg/day, po using 0.01 N HCl vehicle for 5 days 24 hrs after tumor inoculation; format: functional; summary of the method: as §1
[11] = test system: L1210; assay: Antitumor activity against mouse L1210 cells allografted in mouse assessed as increase in life span at 200 umol/kg/day, po using 0.01 N HCl vehicle for 5 days 24 hrs after tumor inoculation; format: functional; summary of the method: as §1
[12] = test system: L1210; assay: Antitumor activity against mouse L1210 cells allografted in mouse assessed as increase in life span at 400 umol/kg/day, po using 0.1 N HCl vehicle for 5 days 24 hrs after tumor inoculation; format: functional; summary of the method: as §1
[13] = test system: L1210; assay: Antitumor activity against mouse L1210 cells allografted in mouse assessed as increase in life span at 200 umol/kg/day, po using 0.1 N HCl vehicle for 5 days 24 hrs after tumor inoculation; format: functional; summary of the method: as §1
[14] = test system: L1210; assay: Antitumor activity against mouse L1210 cells allografted in mouse assessed as increase in life span at 100 umol/kg/day, po using 0.1 N HCl vehicle for 5 days 24 hrs after tumor inoculation; format: functional; summary of the method: as §1
[15] = test system: L1210; assay: Antitumor activity against mouse L1210 cells allografted in mouse assessed as increase in life span at 100 umol/kg/day, ip using 0.9% (W/V) aqueous NaCl vehicle for 5 days 24 hrs after tumor inoculation; format: functional; summary of the method: as §1
[16] = test system: L1210; assay: Antitumor activity against mouse L1210 cells allografted in mouse assessed as increase in life span at 200 umol/kg/day, ip using 0.9% (W/V) aqueous NaCl vehicle for 5 days 24 hrs after tumor inoculation; format: functional; summary of the method: as §1
[17] = test system: L1210; assay: Antitumor activity against mouse L1210 cells allografted in mouse assessed as increase in life span at 400 umol/kg/day, po using 0.9% (W/V) aqueous NaCl vehicle for 5 days 24 hrs after tumor inoculation in presence of THU 10 mg/kg/day on days 1 to 5
[18] = test system: L1210; assay: Antitumor activity against mouse L1210 cells allografted in mouse assessed as increase in life span at 200 umol/kg/day, po using 0.9% (W/V) aqueous NaCl vehicle for 5 days 24 hrs after tumor inoculation in presence of THU 10 mg/kg/day on days 1 to 5; format: functional; summary of the method: as §1
[19] = test system: L1210; assay: Antitumor activity against mouse L1210 cells allografted in mouse assessed as increase in life span at 100 umol/kg/day, po using 0.9% (W/V) aqueous NaCl vehicle for 5 days 24 hrs after tumor inoculation in presence of THU 10 mg/kg/day on days 1 to 5; format: functional; summary of the method: as §1
[20] = test system: L1210; assay: Antitumor activity against mouse L1210 cells allografted in mouse assessed as increase in life span at 400 umol/kg/day, ip using 0.9% (W/V) aqueous NaCl vehicle for 5 days 24 hrs after tumor inoculation; format: functional; summary of the method: as §1
[21] = test system: L1210; assay: Antitumor activity against mouse L1210 cells allografted in mouse assessed as increase in life span at 200 umol/kg/day, po using saline vehicle for 5 days 24 hrs after tumor inoculation; format: functional; summary of the method: as §1
[22] = test system: L1210; assay: Antitumor activity against mouse L1210 cells allografted in mouse assessed as increase in life span at 400 umol/kg/day, po using saline vehicle for 5 days 24 hrs after tumor inoculation; format: functional; summary of the method: as §1
[23] = test system: L1210; assay: Antitumor activity against mouse L1210 cells allografted in mouse assessed as increase in life span at 100 umol/kg/day, po using saline vehicle for 5 days 24 hrs after tumor inoculation; format: functional; summary of the method: as §1

SMILES | ILS at 200 µmol/kg [1] | inhibition (INH) [2] | ILS at 400 µmol/kg [3] | ILS at 100 µmol/kg [4] | inhibition (INH) [5] | inhibition (INH) [6] | inhibition (INH) [7] | inhibition (INH) [8] | other results
CCCCCCCCCCCCCCCC(=O)OC[C@H]1O[C@@H](n2ccc(NC(=O)[C@H](CCCNC(=N)N)NC(=O)CNC(=O)OC(C)(C)C)nc2=O)[C@@H](O)[C@@H]1O.Cl | 44% | 6% | 110% | 30% | 35.1% | 10.5% |  |  | 
Cl.Nc1ccn([C@@H]2O[C@H](COC(=O)c3cccnc3)[C@@H](O)[C@@H]2O)c(=O)n1 |  | 4% |  |  |  |  | 0% | 0% | ILS at 100 µmol/kg [9]: 31%; ILS at 400 µmol/kg [10]: 69%; ILS at 200 µmol/kg [11]: 46%
Cl.Nc1ccn([C@@H]2O[C@H](COC(=O)C34CC5CC(CC(C5)C3)C4)[C@@H](O)[C@@H]2O)c(=O)n1 |  | 4% |  |  | 5.4% | 7.9% | 28% | 31% | ILS at 400 µmol/kg [12]: 130%; ILS at 200 µmol/kg [13]: 77%; ILS at 100 µmol/kg [14]: 46%
Nc1ccn([C@@H]2O[C@H](CO)[C@@H](O)[C@@H]2O)c(=O)n1 [CYTARABINE] | 38% | -4% | 62% | 15% |  |  | 7% | 20% | ILS at 100 µmol/kg [15]: 69%; ILS at 200 µmol/kg [16]: 100%; ILS [17]: 138%; ILS [18]: 92%; ILS [19]: 62%; ILS at 400 µmol/kg [20]: 131%
CCCCCCCCCCCCCCCC(=O)OC[C@H]1O[C@@H](n2ccc(N)nc2=O)[C@@H](O)[C@@H]1O.Cl |  | 13% |  |  | 8.1% | 13.2% | 6% | 11% | ILS at 100 µmol/kg [9]: 46%; ILS at 400 µmol/kg [10]: 92%; ILS at 200 µmol/kg [11]: 69%
Cl.Nc1ccn([C@@H]2O[C@H](COC(=O)C3CC4CCN3CC4)[C@@H](O)[C@@H]2O)c(=O)n1 (stereo not given in full) |  | -2% |  |  |  |  | 0% | 5% | ILS at 200 µmol/kg [21]: 0%; ILS at 400 µmol/kg [22]: 15%; ILS at 100 µmol/kg [23]: 8%
CC(C)(C)OC(=O)NCC(=O)N[C@@H](CCCNC(=N)N)C(=O)Nc1ccn([C@@H]2O[C@H](COC(=O)C34CC5CC(CC(C5)C3)C4)[C@@H](O)[C@@H]2O)c(=O)n1.Cl | 43% | 1% | 93% | 21% | 5.4% | 10.5% | 18% | 50% | 
Cl.Nc1ccn([C@@H]2O[C@H](COC(=O)c3ccccc3)[C@@H](O)[C@@H]2O)c(=O)n1 |  | 15% |  |  | 0% | 0% | 20% | 47% | ILS at 200 µmol/kg [21]: 31%; ILS at 400 µmol/kg [22]: 62%; ILS at 100 µmol/kg [23]: 15%
CC(C)(C)OC(=O)NCC(=O)N[C@@H](CCCNC(=N)N)C(=O)Nc1ccn([C@@H]2O[C@H](COC(=O)c3ccccc3)[C@@H](O)[C@@H]2O)c(=O)n1.Cl | 21% | 9% | 43% | 14% | 13.5% | 5.3% | 35% | 52% | 
